In the M2OR odorant receptor database:

What was measured:
Conditions in all cases: stereoisomer not certain
UniProt A2ATE5 = biological target: T1, UniProt A2ATE5
T1 sequence (whole entry): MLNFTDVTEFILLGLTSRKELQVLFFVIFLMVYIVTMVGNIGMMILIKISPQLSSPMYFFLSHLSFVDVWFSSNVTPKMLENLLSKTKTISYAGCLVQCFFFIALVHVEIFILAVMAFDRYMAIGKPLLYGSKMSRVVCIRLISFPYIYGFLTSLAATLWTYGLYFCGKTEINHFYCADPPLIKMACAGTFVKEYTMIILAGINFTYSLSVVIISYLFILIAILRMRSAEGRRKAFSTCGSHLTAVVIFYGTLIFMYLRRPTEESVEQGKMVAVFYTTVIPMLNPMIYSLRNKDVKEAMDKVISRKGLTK
Outline: (§1)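 Each entry records the cell line, G-protein, co-transfected protein and tags used. Methods varied with the source, often transient luciferase assays in mammalian cell lines. A receptor–molecule pair is called responsive (active) if the original authors judged its signal statistically different from baseline and non-responsive (inactive) otherwise.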

UniProt A2AVB0 = biological target: T2, UniProt A2AVB0
T2 sequence (whole entry): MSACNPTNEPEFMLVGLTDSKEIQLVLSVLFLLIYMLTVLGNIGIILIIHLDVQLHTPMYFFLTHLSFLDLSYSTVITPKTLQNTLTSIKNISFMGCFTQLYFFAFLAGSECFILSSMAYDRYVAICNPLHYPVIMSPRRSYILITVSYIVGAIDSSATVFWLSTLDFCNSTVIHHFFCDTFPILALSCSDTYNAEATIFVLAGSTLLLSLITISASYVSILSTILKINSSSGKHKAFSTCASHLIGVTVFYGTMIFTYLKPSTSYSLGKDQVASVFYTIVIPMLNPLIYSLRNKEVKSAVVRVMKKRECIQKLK
Outline: as §1

UniProt A2AVB5 = biological target: T3, UniProt A2AVB5
T3 sequence (whole entry): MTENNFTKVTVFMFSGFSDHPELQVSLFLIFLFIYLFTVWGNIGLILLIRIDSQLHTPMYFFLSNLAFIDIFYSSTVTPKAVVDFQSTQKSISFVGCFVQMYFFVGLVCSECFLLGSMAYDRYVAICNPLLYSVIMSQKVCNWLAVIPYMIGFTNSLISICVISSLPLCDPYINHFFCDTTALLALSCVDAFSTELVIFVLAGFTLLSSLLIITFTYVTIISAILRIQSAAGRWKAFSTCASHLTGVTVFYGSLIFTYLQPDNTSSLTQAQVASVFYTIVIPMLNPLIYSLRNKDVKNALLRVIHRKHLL
Outline: as §1

UniProt B2RVX8 = biological target: T4, UniProt B2RVX8
T4 sequence (whole entry): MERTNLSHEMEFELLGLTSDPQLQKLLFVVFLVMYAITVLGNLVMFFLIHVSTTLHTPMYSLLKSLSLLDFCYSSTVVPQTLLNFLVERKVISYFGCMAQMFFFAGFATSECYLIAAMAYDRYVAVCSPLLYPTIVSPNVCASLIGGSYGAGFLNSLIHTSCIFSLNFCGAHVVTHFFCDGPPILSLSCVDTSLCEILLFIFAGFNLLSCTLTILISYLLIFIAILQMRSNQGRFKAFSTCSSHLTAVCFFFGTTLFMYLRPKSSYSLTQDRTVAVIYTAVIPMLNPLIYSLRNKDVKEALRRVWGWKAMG
Outline: as §1

UniProt E9PVX1 = biological target: T5, UniProt E9PVX1
T5 sequence (whole entry): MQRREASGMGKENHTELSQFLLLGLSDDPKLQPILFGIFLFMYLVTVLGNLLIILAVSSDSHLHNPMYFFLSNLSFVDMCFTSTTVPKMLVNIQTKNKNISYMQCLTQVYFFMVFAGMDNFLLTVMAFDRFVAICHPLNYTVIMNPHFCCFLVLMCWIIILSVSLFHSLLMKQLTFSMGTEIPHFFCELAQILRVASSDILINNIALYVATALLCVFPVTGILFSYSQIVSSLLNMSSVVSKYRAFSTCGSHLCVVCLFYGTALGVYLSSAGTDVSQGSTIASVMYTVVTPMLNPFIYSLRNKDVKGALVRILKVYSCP
Outline: as §1

UniProt E9PZ66 = biological target: T6, UniProt E9PZ66
T6 sequence (whole entry): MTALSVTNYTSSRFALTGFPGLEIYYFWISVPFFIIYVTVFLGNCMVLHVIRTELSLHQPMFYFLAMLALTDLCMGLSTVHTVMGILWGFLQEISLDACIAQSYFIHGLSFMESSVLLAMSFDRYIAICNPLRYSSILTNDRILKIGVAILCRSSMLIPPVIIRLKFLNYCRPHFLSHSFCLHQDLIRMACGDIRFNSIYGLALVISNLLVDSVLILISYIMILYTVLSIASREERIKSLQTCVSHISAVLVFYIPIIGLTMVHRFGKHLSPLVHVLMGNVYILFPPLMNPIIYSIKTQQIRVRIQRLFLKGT
Outline: as §1

UniProt E9Q4X7 = biological target: T7, UniProt E9Q4X7
T7 sequence (whole entry): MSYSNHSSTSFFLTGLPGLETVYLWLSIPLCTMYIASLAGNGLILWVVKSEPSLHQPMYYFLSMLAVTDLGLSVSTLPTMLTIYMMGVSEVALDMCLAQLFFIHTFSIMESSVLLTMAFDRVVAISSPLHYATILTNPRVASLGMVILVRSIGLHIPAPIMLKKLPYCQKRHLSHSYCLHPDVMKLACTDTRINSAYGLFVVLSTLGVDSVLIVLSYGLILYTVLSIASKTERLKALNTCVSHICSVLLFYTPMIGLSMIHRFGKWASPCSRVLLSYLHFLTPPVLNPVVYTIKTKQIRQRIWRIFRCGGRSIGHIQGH
Outline: as §1

UniProt E9Q546 = biological target: T8, UniProt E9Q546
T8 sequence (whole entry): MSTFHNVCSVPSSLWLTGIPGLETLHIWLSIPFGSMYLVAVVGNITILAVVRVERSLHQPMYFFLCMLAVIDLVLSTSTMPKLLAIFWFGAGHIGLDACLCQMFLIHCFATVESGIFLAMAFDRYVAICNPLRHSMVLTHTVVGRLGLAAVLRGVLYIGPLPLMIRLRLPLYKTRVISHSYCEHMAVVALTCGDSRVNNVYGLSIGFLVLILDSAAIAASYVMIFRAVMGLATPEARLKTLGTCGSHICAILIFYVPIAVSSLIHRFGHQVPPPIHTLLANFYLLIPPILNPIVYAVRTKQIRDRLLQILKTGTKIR
Outline: as §1

UniProt E9Q6Z7 = biological target: T9, UniProt E9Q6Z7
T9 sequence (whole entry): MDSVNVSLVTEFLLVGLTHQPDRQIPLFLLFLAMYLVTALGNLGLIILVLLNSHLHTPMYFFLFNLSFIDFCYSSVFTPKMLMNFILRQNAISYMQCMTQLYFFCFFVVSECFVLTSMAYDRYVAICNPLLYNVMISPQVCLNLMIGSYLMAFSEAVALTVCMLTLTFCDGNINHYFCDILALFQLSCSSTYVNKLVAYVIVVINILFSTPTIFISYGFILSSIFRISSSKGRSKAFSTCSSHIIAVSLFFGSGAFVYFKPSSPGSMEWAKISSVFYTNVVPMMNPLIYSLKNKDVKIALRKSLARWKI
Outline: as §1

UniProt K7N609 = biological target: T10, UniProt K7N609
T10 sequence (whole entry): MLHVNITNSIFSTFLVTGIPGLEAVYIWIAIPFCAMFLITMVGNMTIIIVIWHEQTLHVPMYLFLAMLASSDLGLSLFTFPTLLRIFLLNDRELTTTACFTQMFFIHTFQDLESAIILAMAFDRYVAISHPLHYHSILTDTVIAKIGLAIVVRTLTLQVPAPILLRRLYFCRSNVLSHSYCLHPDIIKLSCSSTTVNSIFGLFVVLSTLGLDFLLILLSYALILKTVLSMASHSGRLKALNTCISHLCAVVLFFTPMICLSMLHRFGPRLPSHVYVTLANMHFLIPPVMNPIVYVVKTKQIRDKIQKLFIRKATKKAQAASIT
Outline: as §1

UniProt E9PX47 = biological target: T11, UniProt E9PX47
T11 sequence (whole entry): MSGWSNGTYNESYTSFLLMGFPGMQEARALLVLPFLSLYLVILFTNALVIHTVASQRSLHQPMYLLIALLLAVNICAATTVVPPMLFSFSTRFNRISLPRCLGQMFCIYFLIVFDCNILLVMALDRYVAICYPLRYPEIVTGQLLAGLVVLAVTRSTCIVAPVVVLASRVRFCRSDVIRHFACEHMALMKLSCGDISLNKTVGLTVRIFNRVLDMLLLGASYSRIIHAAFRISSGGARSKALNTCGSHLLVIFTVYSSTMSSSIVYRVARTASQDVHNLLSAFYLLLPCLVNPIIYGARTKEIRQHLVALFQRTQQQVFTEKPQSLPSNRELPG
Outline: as §1

UniProt E9PXN3 = biological target: T12, UniProt E9PXN3
T12 sequence (whole entry): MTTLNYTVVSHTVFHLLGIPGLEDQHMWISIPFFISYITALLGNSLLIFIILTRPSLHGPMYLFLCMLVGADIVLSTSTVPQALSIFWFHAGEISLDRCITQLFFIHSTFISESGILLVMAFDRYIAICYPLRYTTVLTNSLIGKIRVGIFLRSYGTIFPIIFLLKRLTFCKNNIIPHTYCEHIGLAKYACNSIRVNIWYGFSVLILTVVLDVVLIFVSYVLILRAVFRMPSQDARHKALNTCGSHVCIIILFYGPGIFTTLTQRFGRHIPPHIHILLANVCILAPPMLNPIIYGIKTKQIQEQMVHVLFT
Outline: as §1

Measured: odorant receptor agonist call

CCCCCCOC(C)=O
not listed: UniProt E9PX47 | UniProt E9PXN3
inactive: all other assays above

CCCCCCCO
inactive: all assays above

CC(=O)OCC=C(C)C
not listed: UniProt E9PX47 | UniProt E9PXN3
inactive: all other assays above

C=C(C)C1CCC(C)C(=O)C1 (configuration not stated)
not listed: UniProt E9PX47 | UniProt E9PXN3
inactive: all other assays above

CCCCOC=O
not listed: UniProt E9PX47 | UniProt E9PXN3
inactive: all other assays above

CCCCC(=O)CC
not listed: UniProt E9PX47 | UniProt E9PXN3
inactive: all other assays above

CC(C)=CCCC(C)CCO (configuration not stated)
not listed: UniProt E9PX47 | UniProt E9PXN3
inactive: all other assays above

CCCCCOC(=O)CCCCC
not listed: UniProt E9PX47 | UniProt E9PXN3
inactive: all other assays above

CCCC(=O)C(C)=O
not listed: UniProt E9PX47 | UniProt E9PXN3
inactive: all other assays above

O=C(c1ccccc1)c1ccccc1
not listed: UniProt E9PX47 | UniProt E9PXN3
inactive: all other assays above
